This is a sample that favours compounds with a hit; in the whole collection about 3.1% have one here.
PHOSPHO1 inh: blocks human PHOSPHO1 phosphatase activity. Q8TCT1. recombinant PHOSPHO1, absorbance phosphatase assay. inhibition, % at 13.3 µM. 290,000 compounds, 1.1% hits; in the data active means inhibition above about 60%
Target sequence (Q8TCT1 whole entry, looked up): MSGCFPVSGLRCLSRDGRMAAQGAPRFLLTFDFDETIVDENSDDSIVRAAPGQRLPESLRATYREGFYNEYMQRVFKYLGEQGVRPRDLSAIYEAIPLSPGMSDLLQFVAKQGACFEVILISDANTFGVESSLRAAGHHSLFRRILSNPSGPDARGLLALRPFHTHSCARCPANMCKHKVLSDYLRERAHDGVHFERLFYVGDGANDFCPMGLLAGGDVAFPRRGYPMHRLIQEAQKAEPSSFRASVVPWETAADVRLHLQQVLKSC
NS3 helicase inh: inhibitors of Hepatitis C virus NS3 helicase; NS3 helicase DNA unwinding, Cy5 molecular beacon fluorescence; inhibition, % at 10.9 µM; 290,000 compounds, 0.56% hits; AID 1800;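 active means inhibition above the mean of all tested compounds plus 3 SD, set per campaign, cut at about 35% in these data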;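 further: 0% = DMSO wells and 100% = thioflavine S control wells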
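System: NS3 helicase fragment of HCV / Schedule: 1 h at 25 °C / Control set: DMSO alone as 0% and 110 µM thioflavine S as 100% / Reagent: Cy5/quencher beacon DNA duplex and ATP to start / Technique: Cy5 fluorescence / Replication: singlicate / Evaluation: % inhibition of end-to-start signal ratio versus controls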
UBC9 SUMO inh: SUMOylation inhibition | P63279 | HTRF SUMOylation assay, SAE1/SAE2 + UBC9, in vitro | inhibition, % at 35 µM | 290,000 compounds, 0.36% hits | AID 2006; in the data active means inhibition above about 50%, passing the limit was not always enough
Target sequence (P63279 whole entry, looked up): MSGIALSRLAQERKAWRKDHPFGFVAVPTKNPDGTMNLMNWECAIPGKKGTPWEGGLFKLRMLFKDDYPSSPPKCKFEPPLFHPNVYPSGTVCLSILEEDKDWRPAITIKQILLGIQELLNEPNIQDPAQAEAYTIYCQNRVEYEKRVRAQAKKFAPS
core dimer inh: HCV core protein dimerization inhibition; TR-FRET GST/Flag-core106 dimerization, 1536-well; inhibition, % at 5 µM; 300,000 compounds, 0.33% hits; AID 1899;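 active means inhibition above the mean of all tested compounds plus 3 SD, set per screening campaign, cut at about 45% in these data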
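Material: Tagged HCV core106 pair (GST and Flag) | Amount: GST-core106 13.5 nM, Flag-core106 17 nM | Medium: KF-containing HEPES buffer, pH 7.45, DTT, CHAPS, BSA | Reagent: Eu donor and XL665 acceptor anti-tag antibodies | Schedule: 4 h at 22.5 °C | Technique: Time-resolved FRET, ex 340 nm, em 617 and 671 nm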
IMP-1 inh: inhibitors of Pseudomonas aeruginosa IMP-1 metallo-beta-lactamase; purified IMP-1, nitrocefin hydrolysis, epi-absorbance fluorescence; inhibition, % at 5.6 µM; 290,000 compounds, 0.45% hits;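 active means inhibition above the mean plus 3 SD of all compounds in the same screening run, cut at about 4.5% in these data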;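 further: 0% = IMP-1 with DMSO and 100% = DMSO wells lacking enzyme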
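Assay system: purified IMP-1; Quantity: IMP-1 0.2 nM before substrate addition; Medium: HEPES buffer pH 7.1 with ZnSO4 and Brij 35; Incubation: 15 min enzyme–compound preincubation, then 25 min nitrocefin reaction, 25 °C; Signal: fluorescence quenching readout, ex 480/em 530 nm; Controls: DMSO with and without IMP-1; Repeats: singlicate testing.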
VIM-2 inh: inhibitors of Pseudomonas aeruginosa VIM-2 metallo-beta-lactamase; purified VIM-2, nitrocefin hydrolysis, epi-absorbance fluorescence; inhibition, % at 5.6 µM; 290,000 compounds, 0.89% hits;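 active means inhibition above the mean of all tested compounds plus 3 SD, cutoff set per screening run, cut at about 7.5% in these data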;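 further: red hydrolysis product quenches plate fluorescence so inhibitors raise well fluorescence; 0% = enzyme with DMSO and 100% = DMSO without enzyme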
Starred values were filed as active, the others as inactive; . = no result shown.

SMILES	PHOSPHO1 inh	NS3 helicase inh	UBC9 SUMO inh	core dimer inh	IMP-1 inh	VIM-2 inh
CC1CCN(S(=O)(=O)c2cn(CC(=O)Nc3ccc(OC(F)(F)F)cc3)cn2)CC1	24	7	-4	-10	8.8*	-3
COc1ccc(C(=O)Nc2ccnn2C2CCN(C(=O)c3cnsn3)CC2)cc1	2	3	23	3	-3	-2
Cc1ccc(C(=O)C(NC(=O)c2ccco2)Nc2sc3c(c2C(N)=O)CCCC3)cc1 (stereo unspecified)	-9	4	8	66*	-3	-3
O=C(COC(=O)c1cccc(S(=O)(=O)N2CCN(c3ccccc3)CC2)c1)NCc1ccco1	22	8	36	82*	-4	-2
NC(=O)C1CCN(C(=O)COc2ccc3c(c2)oc(=O)c2ccccc23)CC1	29	-9	16	1	-1	12*
Cc1ccc(-c2c(C(=O)O)c(C(=O)O)c3n2CCC3)cc1	24	-5	2	-4	-2	9.8*
Cc1cc(Cl)ccc1-n1c(-c2cccnc2)n[nH]c1=S	78*	14	-15	0	-6	-2
O=c1cc(-c2ccc(F)cc2)oc2ccccc12	.	8	.	2	-3	-2
O=[N+]([O-])c1ccccc1/C=C/C=N/n1c(-c2ccco2)n[nH]c1=S	32	5	-1	10	-2	9.8*
CCCCN(C)CCNC(=O)c1nn(-c2ccc(OC)cc2)c(=O)c2c1c1ccccc1n2C	5	-46	-5	-8	-2	8.3*
Cc1ccc(/C(O)=C/C(=O)C(=O)NC23CC4CC(CC(C4)C2)C3)cc1	7	-3	11	4	-1	1
CCC(=O)N1CCN(c2ccc(NC(=O)COc3ccccc3Cl)cc2)CC1	5	2	-2	-2	1	-3
COc1ccc(N=C2NC(=O)/C(=C/c3ccco3)S2)cc1	9	25	-8	-1	-3	-2
CC(Oc1ccc2c(-c3ccccc3)cc(=O)oc2c1)C(=O)NCCCn1ccnc1 (stereo unspecified)	39	-28	9	1	-3	0
COC(=O)c1ccc(CSc2nnc3n(Cc4ccccc4OC)c(=O)c4ccccc4n23)o1	73*	.	16	3	.	.
COc1cccc(-c2nnc(SCC(=O)NCc3ccc4c(c3)OCO4)n2Cc2ccco2)c1	76*	4	0	26	-5	-3
COCCNC(=O)c1cc(-c2ccccn2)nc2ccc(S(=O)(=O)N3CCC(C)CC3)cc12	33	-8	27	-2	-4	-4
c1coc(Cn2c(SCc3nc4ccccc4[nH]3)nnc2-c2cnccn2)c1	90*	12	4	2	-4	-2
COc1ccc(C(=O)N2CCCC(N3CCN(c4ccccc4F)CC3)C2)c(OC)n1 (stereo unspecified)	41	-7	0	1	0	-2
CCC[C@H](CN[C@@H](CNC)[C@H](C)O)NCCc1ccc(OC)cc1	20	-2	-5	-8	0	1
CCc1nnc(NC(=O)CCC(=O)N2CCN(S(=O)(=O)c3cc(Cl)ccc3OC)CC2)s1	70*	4	.	-5	-4	-4
CCCCNC(=O)c1sc(=S)n(-c2ccccc2OC)c1N	69*	5	4	-6	1	2
Cc1nc2sc(C(c3ccco3)N3CC(C)OC(C)C3)c(O)n2n1 (stereo unspecified)	103*	6	4	-2	-2	-3
O=C(Cn1nnc(-c2ccc(Cl)cc2)n1)NCc1ccco1	6	9	13	1	-2	-2
O=C(Nc1nccs1)c1ccc(COc2c(F)c(F)cc(F)c2F)cc1	.	-11	14	1	-1	-1
SMILES	PHOSPHO1 inh	NS3 helicase inh	UBC9 SUMO inh	core dimer inh	IMP-1 inh	VIM-2 inh
Cc1c(C(C)(C)C)c(C=S)n2ccccc12	93*	9	13	2	1	-1
CCn1cc([N+](=O)[O-])c(C(=O)Nc2ccn(Cc3ccccc3)n2)n1	14	3	1	-3	-3	12*
COc1ccc2c(c1)c(=O)oc1c(C)c(OCc3ccc(C(=O)O)cc3)ccc12	28	22	55*	6	0	0
O=S(=O)(c1ccc(OCC(O)CNCc2ccco2)c(Cl)c1)N1CCOCC1 (stereo unspecified)	-23	6	-4	2	-2	-2
N#Cc1ccccc1Cn1c(=O)n(Cc2ccc(C(=O)NCc3ccco3)cc2)c(=O)c2sccc21	-20	-4	11	31	7.0*	-1
O=C(NC1CCCCC1)NC1CCN(C(=S)NCc2ccco2)CC1	82*	22	2	-2	-3	-2
CCOC(=O)CNC(=O)C1CCC(CNS(=O)(=O)c2cccc3nsnc23)CC1 (stereo unspecified)	65*	-1	6	-4	2	-1
O=C(NCC1CCCO1)c1cccc(NS(=O)(=O)c2ccc(Br)cc2)c1 (stereo unspecified)	.	.	.	2	.	.
Cc1cc(=O)oc2c(C)c(OCC(=O)NC3CC(C)(C)NC(C)(C)C3)ccc12	58	-2	.	-3	-2	5
CC(C)(C)c1ccc2c(c1)OC(C(=O)N/N=C\c1ccncc1)CO2 (stereo unspecified)	28	-1	14	1	-3	-1
O=C(c1cc[n+]([O-])cc1)N1CCCC(N2CCN(c3cccc(C(F)(F)F)c3)CC2)C1 (stereo unspecified)	3	11	6	-20	-2	-2
COC(=O)c1cc(N=C(N)N=C(N)N)cc(C(=O)OC)c1	46	7	3	-2	-3	9.0*
CCn1c(N2CCN(CC(=O)c3c(C)n(C)c4ccccc34)CC2)nc2c1c(=O)[nH]c(=O)n2C	92*	-3	6	-7	-2	1
Cc1cc2nc(C)c(=O)n(C)c2cc1C	-10	-8	30	2	1	3
COc1cc(/C=C/C(=O)c2c(O)cc(C)oc2=O)cc(OC)c1O	80*	7	16	6	-2	-3
N#CC1(NC(=O)CN2CCN(S(=O)(=O)c3ccccc3F)CC2)CCCC1	33	-1	5	-2	-2	-1
Cc1c(Cl)cnn1CC(=O)NC1C(=O)N2C(C(=O)O)=C(CSc3nnnn3C)CSC12 (stereo unspecified)	-10	20	-1	3	-2	-1
CCCCN(CC)CCNC(=O)c1cc2c(=O)[nH]c3ccccc3c2n1C	-7	-1	6	-3	-1	6
COc1ccc(-c2cc3c(=O)n(CC(=O)NCCCc4ccccc4)ncn3n2)cc1	33	21	17	14	15*	0
COc1ccc(C2C(C(C)=O)=C(C)N=c3s/c(=C\c4cc(C)n(C)c4C)c(=O)n32)c(OC)c1 (stereo unspecified)	71*	1	-5	-7	0	-2
COc1cccc(/C=C/C(=O)c2c(O)cc(C)oc2=O)c1O	0	7	0	13	-3	-3

Screening results deposited in PubChem by several laboratories.
